Measured values published in ChEMBL document CHEMBL3232993, “Design, synthesis, and structure-activity relationship of a novel series of GluN2C-selective potentiators” (J Med Chem, 2014).
The source made the active and inactive calls. No cut-off for these calls is given here.

How the values were obtained:
Assay type in all cases: cell-based
[1] = biological target: Glutamate NMDA receptor; Grin1/Grin2a (Rattus norvegicus) (UniProt P35439+Q00959); test: Potentiation of rat recombinant GluN1/GluN2A expressed in Xenopus laevis oocytes assessed as increase in glutamate/glycine-induced current response at 30 uM by two-electrode voltage clamp technique relative to control
Method in brief: (§1)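 Two-electrode voltage clamp at −40 mV on Xenopus oocytes coexpressing GluN1 with GluN2A, 2B, 2C or 2D. […] Compounds came from 20 mM DMSO stocks, with 0.05–0.5% final DMSO. Some GluN2A oocytes were injected with K-BAPTA to limit current run-up. Recording solution was pH 7.4, 23 °C.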

[2] = biological target: Glutamate NMDA receptor; Grin1/Grin2b (Rattus norvegicus) (UniProt P35439+Q00960); test: Potentiation of rat recombinant GluN1/GluN2B expressed in Xenopus laevis oocytes assessed as increase in glutamate/glycine-induced current response at 30 uM by two-electrode voltage clamp technique relative to control; method in brief: as §1
[3] = biological target: Glutamate NMDA receptor; Grin1/Grin2c (Rattus norvegicus, UniProt P35439+Q00961); test: Potentiation of rat recombinant GluN1/GluN2C expressed in Xenopus laevis oocytes assessed as increase in glutamate/glycine-induced current response by two-electrode voltage clamp technique relative to control
[4] = biological target: Ionotropic glutamate receptor NMDA 1/2D (Rattus norvegicus) (UniProt P35439+Q62645); test: Potentiation of rat recombinant GluN1/GluN2D expressed in Xenopus laevis oocytes assessed as increase in glutamate/glycine-induced current response at 30 uM by two-electrode voltage clamp technique relative to control; method in brief: as §1
[5] = biological target: Glutamate NMDA receptor; Grin1/Grin2c (Rattus norvegicus) (UniProt P35439+Q00961); test: Potentiation of rat recombinant GluN1/GluN2C expressed in Xenopus laevis oocytes assessed as increase in glutamate/glycine-induced current response at 30 uM by two-electrode voltage clamp technique relative to control; method in brief: as §1

| Structure (SMILES) | Activity [1] [%] | Activity [2] [%] | Activity [4] [%] | Activity [5] | EC50 [3] [µM] | max activation [5] [%] |
| --- | --- | --- | --- | --- | --- | --- |
| COC(=O)c1ccc(C2C(C(=O)c3cccnc3)=C(O)C(=O)N2CCc2c[nH]c3cc(Cl)ccc23)cc1 (centres undefined) | 93 | 66 | 86 | 170% | 8.5 | 204 |
| COC(=O)c1cccc(C2C(C(C)=O)=C(O)C(=O)N2CCc2c[nH]c3ccccc23)c1 (centres undefined) | 99 | 88 | 94 | 94% | – | – |
| COC(=O)c1ccc(C2C(C(C)=O)=C(N)C(=O)N2CCc2c[nH]c3ccccc23)cc1 (centres undefined) | 93 | 85 | 75 | 102% | – | – |
| COC(=O)c1ccc(C2C(C(C)=O)=C(O)C(=O)N2CCc2c[nH]c3ccccc23)cc1C (centres undefined) | 108 | 91 | 86 | 88% | – | – |
| CCC(=O)C1=C(O)C(=O)N(CCc2c[nH]c3ccccc23)C1c1ccc(C(=O)OC)cc1 (centres undefined) | 85 | 77 | 78 | 160% | 24 | 204 |
| COC(=O)c1ccc(C2C(C(=O)c3cccc(Cl)c3)=C(O)C(=O)N2CCc2c[nH]c3ccccc23)cc1 (centres undefined) | 107 | 83 | 83 | 145% | 8.7 | 145 |
| COC(=O)c1ccc(C2C(C(=O)c3cccnc3)=C(O)C(=O)N2CCc2c[nH]c3cc(OC)ccc23)cc1 (centres undefined) | 84 | 98 | 85 | 194% | 8 | 204 |
| COC(=O)c1ccc(C2C(C(=O)c3ccncc3)=C(O)C(=O)N2CCn2cnc3ccccc32)cc1 (centres undefined) | 104 | 107 | 89 | 84% | – | – |
| COC(=O)c1ccc(C2C(C(C)=O)=C(O)C(=O)N2CCc2c[nH]c3ccccc23)cc1OC (centres undefined) | 98 | 80 | 86 | 92% | – | – |
| COC(=O)c1ccc(C2C(C(=O)c3ccncc3)=C(O)C(=O)N2CCc2c[nH]cn2)cc1 (centres undefined) | 101 | 95 | 94 | 89% | – | – |
| COC(=O)c1ccc(C2C(C(=O)c3cccnc3)=C(O)C(=O)N2CCc2coc3ccccc23)cc1 (centres undefined) | 96 | 83 | 80 | 113% | – | – |
| COC(=O)c1ccc(C2C(C(C)=O)=C(O)C(=O)N2CCc2c(C)[nH]c3ccccc23)cc1 (racemic) | 97 | 88 | 95 | 179% | – | 217 |
| COC(=O)c1ccccc1C1C(C(C)=O)=C(O)C(=O)N1CCc1c[nH]c2ccccc12 (centres undefined) | 88 | 78 | 93 | 99% | – | – |
| COC(=O)c1ccc(C2C(C(C)=O)=C(O)C(=O)N2CCc2c(C)[nH]c3ccccc23)cc1 (stereo in doubt; 106a) | – | – | – | – | – | 259 |
| CC(=O)C1=C(O)C(=O)N(CCc2c[nH]c3ccccc23)C1c1ccc(C(=O)OC(C)(C)C)cc1 (centres undefined) | 99 | 81 | 66 | 85% | – | – |
| CC(=O)C1=C(O)C(=O)N(CCc2c[nH]c3ccccc23)C1c1ccc(C(=O)OC(C)C)cc1 (centres undefined) | 96 | 95 | 83 | 102% | – | – |
| CC(=O)C1=C(O)C(=O)N(CCc2c[nH]c3ccccc23)C1c1ccc(C(=O)O)cc1 (centres undefined) | 100 | 94 | 88 | 93% | – | – |
| COC(=O)c1ccc(C2C(C(C)=O)=C(O)C(=O)N2CCc2ccccc2)cc1 (centres undefined) | 108 | 117 | 99 | 95% | – | – |
| COC(=O)c1ccc(C2C(C(C)=O)=C(O)C(=O)N2CCc2c[nH]c3ccccc23)cc1F (centres undefined) | 99 | 83 | 93 | 114% | – | – |
| COC(=O)c1ccc(C2C(C(=O)c3ccncc3)=C(O)C(=O)N2Cc2c[nH]c3ccccc23)cc1 (centres undefined) | 106 | 101 | 87 | 84% | – | – |
| COC(=O)c1ccc(C2C(C(C)=O)=C(O)C(=O)N2CCc2c[nH]c3ccccc23)cc1Cl (centres undefined) | 88 | 95 | 83 | 113% | – | – |
| CC(=O)C1=C(O)C(=O)N(CCc2c[nH]c3ccccc23)C1c1ccc([N+](=O)[O-])cc1 (centres undefined) | 106 | 83 | 77 | 94% | – | – |
| COC(=O)c1ccc(C2C(C(C)=O)=C(O)C(=O)N2CCc2c(C)[nH]c3ccccc23)cc1 (stereo in doubt; 106b) | – | – | – | inactive | – | – |

More lines, main results first:

| Activity [1] [%] | Activity [2] [%] | Activity [4] [%] | Activity [5] | Structure (SMILES) | EC50 [3] [µM] | max activation [5] [%] |
| --- | --- | --- | --- | --- | --- | --- |
| 112 | 70 | 74 | 85% | COC(=O)c1ccc(C2C(C(=O)c3cccnc3)=C(O)C(=O)N2CCc2c[nH]c3cccc(C)c23)cc1 (centres undefined) | – | – |
| 96 | 93 | 98 | 84% | COC(=O)c1ccc(C2C(C(=O)c3cccnc3)=C(O)C(=O)N2CCCc2c[nH]c3ccccc23)cc1 (centres undefined) | – | – |
| 74 | 88 | 73 | 114% | CNS(=O)(=O)c1ccc(C2C(C(=O)c3cccnc3)=C(O)C(=O)N2CCc2c[nH]c3ccccc23)cc1 (centres undefined) | – | – |
| 112 | 90 | 91 | 94% | COC(=O)c1ccc(C2C(C(=O)c3cccnc3)=C(O)C(=O)N2CCc2c[nH]c3ccc(OC)cc23)cc1 (centres undefined) | – | – |
| 111 | 87 | 85 | 106% | COC(=O)c1ccc(C2C(C(=O)c3cccnc3)=C(O)C(=O)N2CCc2cn(C)c3ccccc23)cc1 (centres undefined) | – | – |
| 92 | 90 | 80 | 109% | COC(=O)c1ccc(C2C(C(=O)c3cccc(OC)c3)=C(O)C(=O)N2CCc2c[nH]c3ccccc23)cc1 (centres undefined) | – | – |
| 98 | 89 | 94 | 100% | N#Cc1ccc(C2C(C(=O)c3cccnc3)=C(O)C(=O)N2CCc2c[nH]c3ccccc23)cc1 (centres undefined) | – | – |
| 96 | 105 | 89 | 93% | CNC(=O)c1ccc(C2C(C(=O)c3cccnc3)=C(O)C(=O)N2CCc2c[nH]c3ccccc23)cc1 (centres undefined) | – | – |
| 86 | 82 | 83 | 123% | NS(=O)(=O)c1ccc(C2C(C(=O)c3cccnc3)=C(O)C(=O)N2CCc2c[nH]c3ccccc23)cc1 (centres undefined) | – | 130 |
| 106 | 78 | 75 | 97% | COC(=O)c1ccc(C2C(C(=O)c3ccccn3)=C(O)C(=O)N2CCc2c[nH]c3ccccc23)cc1 (centres undefined) | – | – |
| 101 | 92 | 91 | 90% | NC(=O)c1ccc(C2C(C(=O)c3cccnc3)=C(O)C(=O)N2CCc2c[nH]c3ccccc23)cc1 (centres undefined) | – | – |
| 118 | 86 | 89 | 101% | CN(C)C(=O)c1ccc(C2C(C(=O)c3cccnc3)=C(O)C(=O)N2CCc2c[nH]c3ccccc23)cc1 (centres undefined) | – | – |
